Data on seven molecules can be found in ChEMBL document CHEMBL1125014, “Synthesis and structure-activity relationships of new 9-N-alkyl derivatives of 9(S)-erythromycylamine” (1990).

Holding throughout (format): functional
Test [1] deals with Haemophilus influenzae. The experiment in a line: MIC value was measured against haemophilus influenzae CL.
The test system of test [2] is Streptococcus pneumoniae. The experiment in a line: MIC value measured against streptococcus pneumoniae Park1.
The subject of test [3] is Staphylococcus aureus. In words: MIC value measured against staphylococcus aureus X1.
The test system of another test is Enterococcus faecalis. The experiment in a line: MIC value was measured against streptococcus faecalis.
Test [4] relates to Staphylococcus epidermidis. The experiment in a line: microbe, parasite or virus in culture.
Test [5] deals with Streptococcus pyogenes. In words: MIC value measured against streptococcus pyogenes C203.
Test [6] deals with Haemophilus influenzae. The experiment in a line: MIC value was measured against haemophilus influenzae. The method in brief:
(§1)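 Susceptibility determined by standard agar-dilution method against a panel of bacterial strains.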

The test system of test [7] is Bacteria. In words: MIC value was measured against staphylococcus epidermidis. The method in brief:
as §1

In test [8] the test system is Streptococcus pneumoniae. In words: Effective dose against mice infected with streptococcus pneumoniae after peroral administration (in vivo). The conditions noted are these: in Mus musculus, po.
Test [9] deals with Bacteria. The experiment in a line: MIC value was measured against streptococcus pyogenes. The method in brief:
as §1

Test [10] concerns Streptococcus pyogenes. In words: Effective dose against mice infected with streptococcus pyogenes after peroral administration (in vivo). The conditions noted are these: in Mus musculus, po.
For test [11], the system named is Staphylococcus aureus. In words: Effective dose against mice infected with Staphylococcus aureus after peroral administration (in vivo). The conditions noted are these: in Mus musculus, po.

In brackets after ≈: the same amount, converted by molar mass.

For the molecule `CC[C@H]1OC(=O)[C@H](C)[C@@H](OC2CC(C)(OC)C(O)C(C)O2)[C@H](C)[C@@H](OC2OC(C)CC(N(C)C)C2O)[C@](C)(O)C[C@@H](C)/C(=N\O)[C@H](C)[C@@H](O)[C@H]1C` (stereo partly drawn), the MIC in the test on Haemophilus influenzae [1] came out at 1 µg/mL (≈ 1.36 µM); in the test on Streptococcus pneumoniae [2], 0.008 µg/mL (≈ 0.0109 µM); with Staphylococcus aureus [3], 0.5 µg/mL (≈ 0.682 µM); with Enterococcus faecalis, 1 µg/mL (≈ 1.36 µM); in test [4] it was 0.25 µg/mL (≈ 0.341 µM); with Streptococcus pyogenes [5] it was 0.015 µg/mL (≈ 0.0205 µM).
In the case of `CCCCC/C=C\CCCN[C@@H]1[C@H](C)[C@@H](O)[C@](C)(O)[C@@H](CC)OC(=O)[C@H](C)[C@@H](OC2CC(C)(OC)C(O)C(C)O2)[C@H](C)[C@@H](OC2OC(C)CC(N(C)C)C2O)[C@](C)(O)C[C@H]1C` (stereo partly drawn), the MIC worked out at 2 µg/mL (≈ 2.29 µM) in the test with Haemophilus influenzae [1]; 0.25 µg/mL (≈ 0.286 µM) in the test on Staphylococcus aureus [3]; 0.25 µg/mL (≈ 0.286 µM) in the test on Enterococcus faecalis; 0.12 µg/mL (≈ 0.137 µM) in test [4]; 0.008 µg/mL (≈ 0.00916 µM) in the test with Streptococcus pyogenes [5]; 2 µg/mL (≈ 2.29 µM) with Haemophilus influenzae [6].
With `CC[C@H]1OC(=O)[C@H](C)[C@@H](OC2CC(C)(OC)C(O)C(C)O2)[C@H](C)[C@@H](OC2OC(C)CC(N(C)C)C2O)[C@](C)(O)C[C@@H](C)[C@H](NC2CCCCC2)[C@H](C)[C@@H](O)[C@]1(C)O` (stereo partly drawn), the MIC in the test on Haemophilus influenzae [1] came to 4 µg/mL (≈ 4.9 µM); with Streptococcus pneumoniae [2], 0.03 µg/mL (≈ 0.0367 µM); against Staphylococcus aureus [3], 0.5 µg/mL (≈ 0.612 µM); against Enterococcus faecalis, 0.25 µg/mL (≈ 0.306 µM); in test [4], 0.5 µg/mL (≈ 0.612 µM); against Streptococcus pyogenes [5], 0.06 µg/mL (≈ 0.0734 µM).
As for `CCCCC/C=C/CCCN[C@@H]1[C@H](C)[C@@H](O)[C@](C)(O)[C@@H](CC)OC(=O)[C@H](C)[C@@H](OC2CC(C)(OC)C(O)C(C)O2)[C@H](C)[C@@H](OC2OC(C)CC(N(C)C)C2O)[C@](C)(O)C[C@H]1C` (stereo partly drawn), the MIC against Haemophilus influenzae [1] came out at 2 µg/mL (≈ 2.29 µM); against Staphylococcus aureus [3] it was 0.5 µg/mL (≈ 0.573 µM); in the test on Enterococcus faecalis, 0.12 µg/mL (≈ 0.137 µM); in [4], 0.25 µg/mL (≈ 0.286 µM); against Streptococcus pyogenes [5], 0.008 µg/mL (≈ 0.00916 µM); against Haemophilus influenzae [6] it was 2 µg/mL (≈ 2.29 µM).
For the molecule `CC[C@H]1OC(=O)[C@H](C)[C@@H](OC2CC(C)(OC)C(O)C(C)O2)[C@H](C)[C@@H](OC2OC(C)CC(N(C)C)C2O)[C@](C)(O)C[C@@H](C)[C@H](NCCCCN)[C@H](C)[C@@H](O)[C@]1(C)O` (stereo partly drawn), the MIC is 64 µg/mL (≈ 79.4 µM) in the test with Haemophilus influenzae [1]; 4 µg/mL (≈ 4.96 µM) with Streptococcus pneumoniae [2]; 4 µg/mL (≈ 4.96 µM) against Staphylococcus aureus [3]; 8 µg/mL (≈ 9.92 µM) with Enterococcus faecalis; 4 µg/mL (≈ 4.96 µM) in test [4]; 0.12 µg/mL (≈ 0.149 µM) in the test with Streptococcus pyogenes [5].
In the case of `CC[C@H]1OC(=O)[C@H](C)[C@@H](OC2CC(C)(OC)C(O)C(C)O2)[C@H](C)[C@@H](OC2OC(C)CC(N(C)C)C2O)[C@](C)(O)C[C@@H](C)[C@@H](N)[C@H](C)[C@@H](O)[C@H]1C` (stereo partly drawn), the MIC is 16 µg/mL (≈ 22.3 µM) in the test on Haemophilus influenzae [1]; 2 µg/mL (≈ 2.78 µM) in the test with Staphylococcus aureus [3]; 1 µg/mL (≈ 1.39 µM) in the test on Enterococcus faecalis; 1 µg/mL (≈ 1.39 µM) in test [4]; 0.25 µg/mL (≈ 0.348 µM) with Streptococcus pyogenes [5].
Turning to `CC[C@H]1OC(=O)[C@H](C)[C@@H](OC2CC(C)(OC)C(O)C(C)O2)[C@H](C)[C@@H](OC2OC(C)CC(N(C)C)C2O)[C@](C)(O)C[C@@H](C)[C@H](N2CCCCC2)[C@H](C)[C@@H](O)[C@]1(C)O` (stereo partly drawn), the MIC came to 2 µg/mL (≈ 2.49 µM) in the test on Haemophilus influenzae [1]; 8 µg/mL (≈ 9.96 µM) against Bacteria [7]; 16 µg/mL (≈ 19.9 µM) with Staphylococcus aureus [3]; 1 µg/mL (≈ 1.25 µM) in the test with Bacteria [9]; 2 µg/mL (≈ 2.49 µM) in the test with Haemophilus influenzae [6]. In addition, the ED50 is 21 mg/kg with Streptococcus pneumoniae [8], 24 mg/kg in the test with Streptococcus pyogenes [10] and > 44 mg/kg with Staphylococcus aureus [11].
